# Assay results reported in ChEMBL document CHEMBL1156796, “Design, synthesis, and antihepatitis B virus activities of novel 2-pyridone derivatives” (J Med Chem, 2010).
# Tested on: Hepatitis B virus
# Assay: Antiviral activity against HBV infected in human HepG2(2.2.15) cells assessed as inhibition of HBsAg level after 9 days by ELISA
# Assay type: functional, organism-based
# Details: HepG2 2.2.15, 216 h; call rule not given here
row,IC50 [µM],SMILES
1,111,CCCC/N=C(\c1ccc(=O)n(CCCC)c1)c1ccc(OC)cc1O
2,61,COc1ccc(C(=O)c2ccc(=O)n(-c3ccc(Cl)cc3)c2)c(O)c1
3,> 109,COc1ccc(C(=O)c2ccc(=O)n(-c3ccc([N+](=O)[O-])cc3)c2)c(O)c1
4,18,COc1ccc(C(=O)c2ccc(=O)n(-c3ccccc3C)c2)c(O)c1
5,> 118,COc1ccc(/C(=N/Cc2ccc(C)cc2)c2ccc(=O)n(Cc3ccc(C)cc3)c2)c(O)c1
6,40,COc1ccc(/C(=N/Cc2ccccc2)c2ccc(=O)n(Cc3ccccc3)c2)c(O)c1
7,72,COc1ccc(/C(=N/Cc2ccccc2F)c2ccc(=O)n(Cc3ccccc3F)c2)c(O)c1
8,77,COc1ccc(C(=O)c2ccc(=O)n(/C=C/Nc3cccc4ccccc34)c2)c(O)c1

row,SMILES,IC50 [µM]
1,Nc1ncnc2c1ncn2CCOCP(=O)(O)O [ADEFOVIR],305

# Tested on: not listed separately
# Assay: Cytotoxicity against human HepG2(2.2.15) cells
# Assay type: cell-based
# Details: not given
row,SMILES,CC50 [µM]
1,CCCC/N=C(\c1ccc(=O)n(CCCC)c1)c1ccc(OC)cc1O,56
2,COc1ccc(C(=O)c2ccc(=O)n(-c3ccc(Cl)cc3)c2)c(O)c1,164
3,COc1ccc(C(=O)c2ccc(=O)n(-c3ccc([N+](=O)[O-])cc3)c2)c(O)c1,177
4,COc1ccc(C(=O)c2ccc(=O)n(-c3ccccc3C)c2)c(O)c1,> 119
5,COc1ccc(/C(=N/Cc2ccc(C)cc2)c2ccc(=O)n(Cc3ccc(C)cc3)c2)c(O)c1,20
6,COc1ccc(/C(=N/Cc2ccccc2)c2ccc(=O)n(Cc3ccccc3)c2)c(O)c1,102
7,COc1ccc(/C(=N/Cc2ccccc2F)c2ccc(=O)n(Cc3ccccc3F)c2)c(O)c1,51
8,COc1ccc(C(=O)c2ccc(=O)n(/C=C/Nc3cccc4ccccc34)c2)c(O)c1,244
9,Nc1ncnc2c1ncn2CCOCP(=O)(O)O [ADEFOVIR],540

# Tested on: Hepatitis B virus
# Assay: Antiviral activity against HBV infected in human HepG2(2.2.15) cells assessed as inhibition of HBV DNA replication after 9 days by PCR
# Assay type: functional, organism-based
# Details: Hepatitis B virus, HepG2 2.2.15, 216 h; read-out: IC50
row,IC50 [µM],SMILES
1,0.12,CCCC/N=C(\c1ccc(=O)n(CCCC)c1)c1ccc(OC)cc1O
2,6.2,COc1ccc(C(=O)c2ccc(=O)n(-c3ccc(Cl)cc3)c2)c(O)c1
3,11,COc1ccc(C(=O)c2ccc(=O)n(-c3ccccc3C)c2)c(O)c1
4,21.7,COc1ccc(/C(=N/Cc2ccc(C)cc2)c2ccc(=O)n(Cc3ccc(C)cc3)c2)c(O)c1
5,31.5,COc1ccc(/C(=N/Cc2ccccc2)c2ccc(=O)n(Cc3ccccc3)c2)c(O)c1
6,92.6,COc1ccc(/C(=N/Cc2ccccc2F)c2ccc(=O)n(Cc3ccccc3F)c2)c(O)c1
7,> 364,COc1ccc(C(=O)c2ccc(=O)n(/C=C/Nc3cccc4ccccc34)c2)c(O)c1

row,SMILES,IC50 [µM]
1,Nc1ncnc2c1ncn2CCOCP(=O)(O)O [ADEFOVIR],0.517

# Same assay, conditions: hepg2 2.2.15
row,IC50,SMILES
1,Not Active,COc1ccc(C(=O)c2ccc(=O)n(-c3ccc([N+](=O)[O-])cc3)c2)c(O)c1

# Tested on: not listed separately
# Assay: Selectivity index, ratio of CC50 for human HepG2(2.2.15) cells to IC50 for HBV infected in human HepG2(2.2.15) cells assessed as inhibition of HBV DNA replication
# Assay type: functional
# Details: not given
row,SMILES,Ratio CC50/IC50
1,CCCC/N=C(\c1ccc(=O)n(CCCC)c1)c1ccc(OC)cc1O,466.67
2,COc1ccc(C(=O)c2ccc(=O)n(-c3ccc(Cl)cc3)c2)c(O)c1,26.45
3,COc1ccc(C(=O)c2ccc(=O)n(-c3ccccc3C)c2)c(O)c1,>10.85
4,COc1ccc(/C(=N/Cc2ccc(C)cc2)c2ccc(=O)n(Cc3ccc(C)cc3)c2)c(O)c1,0.92
5,COc1ccc(/C(=N/Cc2ccccc2)c2ccc(=O)n(Cc3ccccc3)c2)c(O)c1,3.24
6,COc1ccc(/C(=N/Cc2ccccc2F)c2ccc(=O)n(Cc3ccccc3F)c2)c(O)c1,0.55
7,COc1ccc(C(=O)c2ccc(=O)n(/C=C/Nc3cccc4ccccc34)c2)c(O)c1,<0.67
8,Nc1ncnc2c1ncn2CCOCP(=O)(O)O [ADEFOVIR],1044.5

# Tested on: not listed separately
# Assay: Selectivity index, ratio of CC50 for human HepG2(2.2.15) cells to IC50 for HBV infected in human HepG2(2.2.15) cells assessed as inhibition of HBeAg
# Assay type: functional
# Details: not given
row,SMILES,Ratio CC50/IC50
1,CCCC/N=C(\c1ccc(=O)n(CCCC)c1)c1ccc(OC)cc1O,1
2,COc1ccc(C(=O)c2ccc(=O)n(-c3ccc(Cl)cc3)c2)c(O)c1,102.5
3,COc1ccc(C(=O)c2ccc(=O)n(-c3ccc([N+](=O)[O-])cc3)c2)c(O)c1,<1.07
4,COc1ccc(C(=O)c2ccc(=O)n(-c3ccccc3C)c2)c(O)c1,>1194
5,COc1ccc(/C(=N/Cc2ccc(C)cc2)c2ccc(=O)n(Cc3ccc(C)cc3)c2)c(O)c1,<0.17
6,COc1ccc(/C(=N/Cc2ccccc2)c2ccc(=O)n(Cc3ccccc3)c2)c(O)c1,23.18
7,COc1ccc(/C(=N/Cc2ccccc2F)c2ccc(=O)n(Cc3ccccc3F)c2)c(O)c1,1.7
8,COc1ccc(C(=O)c2ccc(=O)n(/C=C/Nc3cccc4ccccc34)c2)c(O)c1,<2.5
9,Nc1ncnc2c1ncn2CCOCP(=O)(O)O [ADEFOVIR],1.89

# Tested on: Hepatitis B virus
# Assay: Antiviral activity against HBV infected in human HepG2(2.2.15) cells assessed as inhibition of HBV DNA replication after 9 days by PCR relative to adefovir
# Assay type: functional
# Details: not given
# Procedure, shortened: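 HepG2 2.2.15 cells treated with different dosages of compound; culture supernatants collected nine days after treatment. IC50 taken as the concentration giving 50% inhibition of HBV DNA replication.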
row,SMILES,fold change (FC)
1,CCCC/N=C(\c1ccc(=O)n(CCCC)c1)c1ccc(OC)cc1O,4

# Tested on: Hepatitis B virus
# Assay: Antiviral activity against HBV infected in human HepG2(2.2.15) cells assessed as inhibition of HBeAg level after 9 days by ELISA
# Assay type: functional, organism-based
# Details: HepG2 2.2.15, 216 h
row,IC50 [µM],SMILES
1,56,CCCC/N=C(\c1ccc(=O)n(CCCC)c1)c1ccc(OC)cc1O
2,1.6,COc1ccc(C(=O)c2ccc(=O)n(-c3ccc(Cl)cc3)c2)c(O)c1
3,> 109,COc1ccc(C(=O)c2ccc(=O)n(-c3ccc([N+](=O)[O-])cc3)c2)c(O)c1
4,0.1,COc1ccc(C(=O)c2ccc(=O)n(-c3ccccc3C)c2)c(O)c1
5,> 118,COc1ccc(/C(=N/Cc2ccc(C)cc2)c2ccc(=O)n(Cc3ccc(C)cc3)c2)c(O)c1
6,4.4,COc1ccc(/C(=N/Cc2ccccc2)c2ccc(=O)n(Cc3ccccc3)c2)c(O)c1
7,30,COc1ccc(/C(=N/Cc2ccccc2F)c2ccc(=O)n(Cc3ccccc3F)c2)c(O)c1
8,> 97,COc1ccc(C(=O)c2ccc(=O)n(/C=C/Nc3cccc4ccccc34)c2)c(O)c1

row,SMILES,IC50 [µM]
1,Nc1ncnc2c1ncn2CCOCP(=O)(O)O [ADEFOVIR],286

# Tested on: not listed separately
# Assay: Selectivity index, ratio of CC50 for human HepG2(2.2.15) cells to IC50 for HBV infected in human HepG2(2.2.15) cells assessed as inhibition of HBsAg
# Assay type: functional
# Details: not given
# Procedure, shortened: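 MTT at 5 g/L added 4 h before lysis in 10% SDS/50% DMF, pH 7.2, with OD read at 570 nm. IC50: HBsAg in day-9 supernatants measured by ELISA. SI = CC50/IC50.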
row,SMILES,Ratio CC50/IC50
1,CCCC/N=C(\c1ccc(=O)n(CCCC)c1)c1ccc(OC)cc1O,0.5
2,COc1ccc(C(=O)c2ccc(=O)n(-c3ccc(Cl)cc3)c2)c(O)c1,2.69
3,COc1ccc(C(=O)c2ccc(=O)n(-c3ccc([N+](=O)[O-])cc3)c2)c(O)c1,<1.07
4,COc1ccc(C(=O)c2ccc(=O)n(-c3ccccc3C)c2)c(O)c1,>6.63
5,COc1ccc(/C(=N/Cc2ccc(C)cc2)c2ccc(=O)n(Cc3ccc(C)cc3)c2)c(O)c1,<0.17
6,COc1ccc(/C(=N/Cc2ccccc2)c2ccc(=O)n(Cc3ccccc3)c2)c(O)c1,2.55
7,COc1ccc(/C(=N/Cc2ccccc2F)c2ccc(=O)n(Cc3ccccc3F)c2)c(O)c1,0.71
8,COc1ccc(C(=O)c2ccc(=O)n(/C=C/Nc3cccc4ccccc34)c2)c(O)c1,3.17
9,Nc1ncnc2c1ncn2CCOCP(=O)(O)O [ADEFOVIR],1.77
